Article PMC10883374 (Science Advances, 2022)
Values belong to the compound of their own block, whether it stands above or below them.

How the values were obtained:
[1] = molecular target: dSAMTOR (WT, full-length) (Drosophila melanogaster, UniProt Q9W138); test: ITC ligand binding, WT dSAMTOR; conditions: ITC, 25°C, WT dSAMTOR
How it was run: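 Full-length dSAMTOR was expressed as His6-SUMO fusion in E. coli BL21 (DE3), Ni-NTA purified, tag-cleaved, then gel-filtered into 10 mM Hepes pH 7.5, 150 mM NaCl, 1 mM DTT. ITC ran at 25°C: 20 × 2 µl injections of 1 mM SAM or SAH into 0.2 mM protein, discarding an initial 0.8 µl injection, with a buffer background titration. Single-site nonlinear least-squares fit gave ΔH, n and Kd.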

[2] = molecular target: N-terminal truncated dSAMTOR (Δ1-64) (Drosophila melanogaster, UniProt Q9W138); test: ITC ligand binding, Δ1-64 dSAMTOR; conditions: ITC, 25°C, Δ1-64 dSAMTOR
How it was run: (§1)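 Tag-free dSAMTOR, expressed as His6-SUMO fusion in E. coli BL21(DE3), purified by Ni-NTA and gel filtration into 10 mM Hepes pH 7.5, 150 mM NaCl, 1 mM DTT. At 25°C, 1 mM SAM or SAH was titrated into 0.2 mM protein over 20 injections, with a background titration into buffer. Single-site fit gave Kd, ΔH and n; ΔG and ΔS were calculated. Runs: three for measurable binding, two for undetectable binding.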

[3] = molecular target: V66W/E67P mutant dSAMTOR (Drosophila melanogaster, UniProt Q9W138, E67P/V66W); test: ITC ligand binding, V66W/E67P dSAMTOR; conditions: ITC, 25°C, V66W/E67P dSAMTOR
How it was run: as §1

[4] = molecular target: R73A mutant dSAMTOR (Drosophila melanogaster, UniProt Q9W138, R73A); test: ITC ligand binding, R73A dSAMTOR; conditions: 25°C, ND = not detected
How it was run: as §1

[5] = molecular target: D150A mutant dSAMTOR (Drosophila melanogaster, UniProt Q9W138, D150A); test: ITC ligand binding, D150A dSAMTOR; conditions: 25°C, ND = not detected
How it was run: as §1

[6] = molecular target: D162A mutant dSAMTOR (Drosophila melanogaster, UniProt Q9W138, D162A); test: ITC ligand binding, D162A dSAMTOR; conditions: 25°C, ND = not detected
How it was run: as §1

[7] = molecular target: L151A mutant dSAMTOR (Drosophila melanogaster, UniProt Q9W138, L151A); test: ITC ligand binding, L151A dSAMTOR; conditions: 25°C, ND = not detected
How it was run: as §1

[8] = molecular target: L163A mutant dSAMTOR (Drosophila melanogaster, UniProt Q9W138, F163A); test: ITC ligand binding, L163A dSAMTOR; conditions: 25°C, L163A dSAMTOR (text b27: F163A), ND = not detected
How it was run: as §1

[9] = molecular target: L197A mutant dSAMTOR (Drosophila melanogaster, UniProt Q9W138, L197A); test: ITC ligand binding, L197A dSAMTOR; conditions: 25°C, ND = not detected
How it was run: as §1

[10] = molecular target: Y201A mutant dSAMTOR (Drosophila melanogaster, UniProt Q9W138, Y201A); test: ITC ligand binding, Y201A dSAMTOR
How it was run: as §1

[11] = molecular target: M202A mutant dSAMTOR (Drosophila melanogaster, UniProt Q9W138, M202A); test: ITC ligand binding, M202A dSAMTOR; conditions: 25°C, ND = not detected
How it was run: as §1

[12] = molecular target: F135A mutant dSAMTOR (Drosophila melanogaster, UniProt Q9W138, F135A); test: ITC ligand binding, F135A dSAMTOR; conditions: ITC
How it was run: as §1

[13] = molecular target: hSAMTOR; conditions: read-out: dissociation constant (Kd); cited from earlier work
[14] = molecular target: T1, hSAMTOR (WT) interaction with GATOR1-KICSTOR (Homo sapiens, UniProt Q1RMZ1); conditions: previous cell biology data; cited from earlier work
T1 sequence (Q1RMZ1 1-405): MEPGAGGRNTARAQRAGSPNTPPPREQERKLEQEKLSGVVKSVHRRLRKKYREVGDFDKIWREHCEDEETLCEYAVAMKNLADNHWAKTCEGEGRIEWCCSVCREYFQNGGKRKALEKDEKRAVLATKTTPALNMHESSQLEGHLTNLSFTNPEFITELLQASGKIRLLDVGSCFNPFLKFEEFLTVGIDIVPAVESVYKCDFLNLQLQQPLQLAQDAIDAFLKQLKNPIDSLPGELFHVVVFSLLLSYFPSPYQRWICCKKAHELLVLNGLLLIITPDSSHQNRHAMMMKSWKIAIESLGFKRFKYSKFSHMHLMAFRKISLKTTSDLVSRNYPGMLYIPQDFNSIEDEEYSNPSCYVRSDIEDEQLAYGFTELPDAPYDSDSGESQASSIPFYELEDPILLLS

Sequence of V66W/E67P mutant dSAMTOR (Q9W138 whole entry V66W/E67P): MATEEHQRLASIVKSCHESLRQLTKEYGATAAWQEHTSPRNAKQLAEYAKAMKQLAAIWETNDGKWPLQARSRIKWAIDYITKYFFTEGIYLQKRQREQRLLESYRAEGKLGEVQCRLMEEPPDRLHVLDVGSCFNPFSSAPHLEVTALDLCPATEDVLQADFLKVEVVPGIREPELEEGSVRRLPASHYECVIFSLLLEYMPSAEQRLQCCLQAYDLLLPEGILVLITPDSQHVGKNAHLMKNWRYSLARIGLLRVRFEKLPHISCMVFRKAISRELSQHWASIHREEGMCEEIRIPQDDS
Sequence of N-terminal truncated dSAMTOR (Δ1-64) (Q9W138 65-302, stated change not applied): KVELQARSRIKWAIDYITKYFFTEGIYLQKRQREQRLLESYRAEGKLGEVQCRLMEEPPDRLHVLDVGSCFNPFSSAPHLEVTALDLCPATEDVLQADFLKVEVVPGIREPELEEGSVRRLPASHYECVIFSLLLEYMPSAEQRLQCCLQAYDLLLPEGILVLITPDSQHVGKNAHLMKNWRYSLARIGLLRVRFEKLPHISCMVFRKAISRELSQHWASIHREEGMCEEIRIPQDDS
Sequence of F135A mutant dSAMTOR (Q9W138 whole entry F135A): as the sequence (Q9W138 whole entry V66W/E67P) above, with W66V, P67E, F135A counted along it
Sequence of dSAMTOR (WT, full-length) (Q9W138 whole entry, the tested form may be a part): as the sequence (Q9W138 whole entry V66W/E67P) above, with W66V, P67E counted along it
Sequence of Y201A mutant dSAMTOR (Q9W138 whole entry Y201A): as the sequence (Q9W138 whole entry V66W/E67P) above, with W66V, P67E, Y201A counted along it
Sequence of D150A mutant dSAMTOR (Q9W138 whole entry D150A): as the sequence (Q9W138 whole entry V66W/E67P) above, with W66V, P67E, D150A counted along it
Sequence of R73A mutant dSAMTOR (Q9W138 whole entry R73A): as the sequence (Q9W138 whole entry V66W/E67P) above, with W66V, P67E, R73A counted along it
Sequence of L163A mutant dSAMTOR (Q9W138 whole entry F163A): as the sequence (Q9W138 whole entry V66W/E67P) above, with W66V, P67E, F163A counted along it
Sequence of L197A mutant dSAMTOR (Q9W138 whole entry L197A): as the sequence (Q9W138 whole entry V66W/E67P) above, with W66V, P67E, L197A counted along it
Sequence of M202A mutant dSAMTOR (Q9W138 whole entry M202A): as the sequence (Q9W138 whole entry V66W/E67P) above, with W66V, P67E, M202A counted along it
Sequence of L151A mutant dSAMTOR (Q9W138 whole entry L151A): as the sequence (Q9W138 whole entry V66W/E67P) above, with W66V, P67E, L151A counted along it
Sequence of D162A mutant dSAMTOR (Q9W138 whole entry D162A): as the sequence (Q9W138 whole entry V66W/E67P) above, with W66V, P67E, D162A counted along it

Kd [1]: no measurable binding
Compound: Nc1ncnc2c1ncn2[C@@H]1O[C@H](CO)[C@@H](O)[C@H]1O [adenosine]

Kd [1]: no measurable binding
Compound: CSCC[C@H](N)C(=O)O [methionine]

Compound: Nc1ncnc2c1ncn2[C@@H]1O[C@H](CSCC[C@H](N)C(=O)O)[C@@H](O)[C@H]1O [SAH, S-adenosyl-L-homocysteine]
Kd [1]: 8.7 ± 0.92 µM
TΔS [1]: -2.99 kcal/mol
n value [1]: 0.81 ± 0.09
ΔH [1]: -9.94 ± 1.48 kcal/mol
Kd [2]: 13.1 ± 0.8 µM
TΔS [2]: -8.08 kcal/mol
n value [2]: 0.67 ± 0.04
ΔH [2]: -14.70 ± 1.05 kcal/mol
Kd [3]: 11.3 ± 0.37 µM
n value [3]: 1.02 ± 0.02
ΔH [3]: -5.09 ± 0.12 kcal/mol
Kd [4]: completely abolish SAH binding
Kd [5]: completely abolish SAH binding
Kd [6]: completely abolish SAH binding
Kd [7]: completely abolish SAH binding
Kd [8]: completely abolish SAH binding
Kd [9]: completely abolish SAH binding
Kd ([10]; 25°C, Y201A dSAMTOR): 67.3 ± 6.03 µM
TΔS ([10]; 25°C, Y201A dSAMTOR): 2.80 kcal/mol
n value ([10]; 25°C, Y201A dSAMTOR): 0.74 ± 0.02
ΔH ([10]; 25°C, Y201A dSAMTOR): -2.89 ± 0.17 kcal/mol
decrease of binding affinity compared to the WT dSAMTOR ([10]; Y201A vs WT dSAMTOR): 7.7 fold
Kd [11]: completely abolish SAH binding
increase of binding affinity compared to the WT dSAMTOR ([12]; F135A vs WT dSAMTOR): < 2 fold
Kd ([12]; 25°C, F135A dSAMTOR): 4.76 ± 0.71 µM
TΔS ([12]; 25°C, F135A dSAMTOR): -1.26 kcal/mol
n value ([12]; 25°C, F135A dSAMTOR): 0.80 ± 0.02
ΔH ([12]; 25°C, F135A dSAMTOR): -8.52 ± 0.51 kcal/mol
Kd [13]: 4.6 µM
effect of ligand binding on interaction of hSAMTOR with GATOR1-KICSTOR [14]: can disrupt the interaction of hSAMTOR with GATOR1-KICSTOR
